Measurements published in ChEMBL document CHEMBL4390648, “Chemical synthesis, crystal structure, versatile evaluation of their biological activities and molecular simulations of novel pyrithiobac derivatives” (Eur J Med Chem, 2019).
In brackets after ≈: the same amount, converted by molar mass. Activity calls are given as the source filed them. The calls are words filed in the database; no cut-off is given here.

Assays:
[1] = tested on: Candida albicans; assay: Inhibition of Candida albicans AHAS catalytic subunit at 10 uM using pyruvate as substrate measured after 30 mins by colorimetric method relative to control
Method in brief: (§1)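 Colorimetric assay in 50 mM potassium phosphate pH 7.0 with 50 mM pyruvate, 1 mM thiamine diphosphate, 10 mM MgCl2 and 10 μM FAD. Incubated 30 min at 37 °C for plant AHAS and 30 °C for fungal AHAS. Acetolactate formed was then quantified.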

[2] = tested on: Severe acute respiratory syndrome-related coronavirus; assay: Inhibition of SARS coronavirus M protease using AVLQSGFRKK as substrate at 20 uM by FRET assay relative to control
Method in brief: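 Purified SARS-CoV Mpro assayed by FRET. Protein, compound and substrate were preheated at 37 °C and oscillated. Fluorescence (ex 320/em 405 nm) was read every 5 s for 200 reads.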

[3] = tested on: Candida albicans; assay: Antifungal activity against Candida albicans isolate g5 grown in RPMI 1640 medium incubated for 24 hrs by microdilution method; type: functional; details: isolate g5, 24 h
Method in brief: (§2)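 C. albicans standard strain SC5314 and clinical isolates g5 and 17# tested by broth microdilution in YNB or RPMI 1640 medium. Plates incubated at 35 °C for up to 72 h, with visual readings taken at 24 h. MIC taken as the lowest concentration preventing visible growth.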

[4] = tested on: Tobacco mosaic virus; assay: Antiviral activity against Tobacco mosaic virus inoculated in Nicotiana tabacum leaves assessed as passivation by measuring local lesion numbers at 500 mg/l pre-incubated with virus for 30 mins followed by inoculation and measured up to 4 days; type: functional
Method in brief: (§3)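 Passivation assay: TMV mixed with an equal volume of compound solution for 30 min, then rubbed onto the left half of N. tabacum L. leaves. The right half received virus mixed with solvent as control. Local lesions counted 3–4 days after inoculation. Compounds tested at 500 or 100 mg/L.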

[5] = tested on: Candida albicans; assay: Antifungal activity against Candida albicans isolate g5 grown in YNB medium incubated for 24 hrs by microdilution method; type: functional; details: isolate g5, 24 h; method in brief: as §2
[6] = tested on: Candida albicans; assay: Antifungal activity against Candida albicans isolate 17 grown in YNB medium incubated for 24 hrs by microdilution method; type: functional; details: isolate 17, 24 h; method in brief: as §2
[7] = tested on: Candida albicans; assay: Antifungal activity against Candida albicans SC5314 grown in RPMI 1640 medium incubated for 24 hrs by microdilution method; type: functional; details: SC5314, 24 h; method in brief: as §2
[8] = tested on: Arabidopsis thaliana; assay: Inhibition of Arabidopsis thaliana AHAS catalytic subunit using pyruvate as substrate at 100 uM measured after 30 mins by colorimetric method relative to control; method in brief: as §1
[9] = tested on: Mythimna separata; assay: Insecticidal activity against Mythimna separata assessed as larval mortality at 600 mg/l by leaf-dip method; type: functional
[10] = tested on: Sclerotinia sclerotiorum; assay: Antifungal activity against Sclerotinia sclerotiorum assessed as reduction in growth at 50 mg/l by mycelium growth rate method relative to control; type: functional
Method in brief: (§4)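 Mycelium growth rate method against S. sclerotiorum, P. capsici, P. piricola, R. cerealis, W. anthracnose and R. bakanae. Each compound tested at 50 mg/L, with chlorothalonil and PTB as controls. Relative inhibitory ratio (%) calculated from mycelial growth.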

[11] = tested on: Ceratobasidium cereale; assay: Antifungal activity against Rhizoctonia cerealis assessed as reduction in growth mycelium growth rate method relative to control; type: functional, organism-based
Method in brief: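 EC50 against R. cerealis derived from mycelium growth-rate inhibition over a concentration series, using a probit fit: Probit = m(log10[I] − log10[EC50]) + 5.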

[12] = tested on: Colletotrichum; assay: Antifungal activity against Colletotrichum (W. anthracnose) assessed as reduction in growth at 50 mg/l by mycelium growth rate method relative to control; type: functional; method in brief: as §4
[13] = tested on: Candida albicans; assay: Antifungal activity against Candida albicans SC5314 grown in YNB medium incubated for 24 hrs by microdilution method; type: functional; details: SC5314, 24 h; method in brief: as §2
[14] = tested on: Candida albicans; assay: Inhibition of Candida albicans AHAS catalytic subunit at 100 uM using pyruvate as substrate measured after 30 mins by colorimetric method relative to control; method in brief: as §1
[15] = tested on: Brassica rapa subsp. oleifera; assay: Herbicidal activity against Brassica campestris L assessed as inhibition of rape root growth at 100 mg/l root growth incubated for 48 hrs relative to control; type: functional
Method in brief: (§5)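 Rape seeds soaked in distilled water for 4 h, then placed on filter paper wetted with inhibitor solution, 15 seeds per 6-cm dish. Germinated in the dark at 28 °C for 48 h. Mean length of 10 roots per plate measured.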

[16] = tested on: Botryosphaeria berengeriana; assay: Antifungal activity against Physalospora pyricola assessed as reduction in growth at 50 mg/l by mycelium growth rate method relative to control; type: functional; method in brief: as §4
[17] = tested on: Fusarium fujikuroi; assay: Antifungal activity against Gibberella fujikuroi assessed as reduction in growth at 50 mg/l by mycelium growth rate method relative to control; type: functional; method in brief: as §4
[18] = tested on: Ceratobasidium cereale; assay: Antifungal activity against Rhizoctonia cerealis assessed as reduction in growth at 50 mg/l by mycelium growth rate method relative to control; type: functional; method in brief: as §4
[19] = tested on: Arabidopsis thaliana; assay: Inhibition of Arabidopsis thaliana AHAS catalytic subunit using pyruvate as substrate at 10 uM measured after 30 mins by colorimetric method relative to control; method in brief: as §1
[20] = tested on: Brassica rapa subsp. oleifera; assay: Herbicidal activity against Brassica campestris L assessed as inhibition of rape root growth at 10 mg/l root growth incubated for 48 hrs relative to control; type: functional; method in brief: as §5
[21] = tested on: Tobacco mosaic virus; assay: Antiviral activity against Tobacco mosaic virus inoculated in Nicotiana tabacum leaves assessed as passivation by measuring local lesion numbers at 100 mg/l pre-incubated with virus for 30 mins followed by inoculation and measured up to 4 days; type: functional; method in brief: as §3
[22] = tested on: Candida albicans; assay: Antifungal activity against Candida albicans isolate 17 grown in RPMI 1640 medium incubated for 24 hrs by microdilution method; type: functional; details: isolate 17, 24 h; method in brief: as §2
[23] = tested on: Phytophthora capsici; assay: Antifungal activity against Phytophthora capsici assessed as reduction in growth at 50 mg/l by mycelium growth rate method relative to control; type: functional; method in brief: as §4
[24] = tested on: Echinochloa crus-galli; assay: Post-emergence herbicidal activity against Echinochloa crus-galli assessed as reduction in growth at 300g/ha measured after 24 days by green house pot method relative to control; type: functional; details: 576 h
[25] = tested on: Digitaria adscendens; assay: Post-emergence herbicidal activity against Digitaria adscendens assessed as reduction in growth at 300g/ha measured after 24 days by based green house pot method relative to control; type: functional; details: 576 h
[26] = tested on: Digitaria adscendens; assay: Pre-emergence herbicidal activity against Digitaria adscendens assessed as reduction in growth at 300g/ha measured after 24 days by green house pot method relative to control; type: functional; details: 576 h
[27] = tested on: Amaranthus retroflexus; assay: Pre-emergence herbicidal activity against Amaranthus retroflexus assessed as reduction in growth at 300g/ha measured after 24 days by green house pot method relative to control; type: functional; details: 576 h
[28] = tested on: Brassica rapa subsp. oleifera; assay: Post-emergence herbicidal activity against Brassica campestris assessed as reduction in growth at 300g/ha measured after 24 days by green house pot method relative to control; type: functional; details: 576 h
[29] = tested on: Echinochloa crus-galli; assay: Pre-emergence herbicidal activity against Echinochloa crus-galli assessed as reduction in growth at 300g/ha measured after 24 days by green house pot method relative to control; type: functional; details: 576 h
[30] = tested on: Amaranthus retroflexus; assay: Post-emergence herbicidal activity against Amaranthus retroflexus assessed as reduction in growth at 300g/ha measured after 24 days by green house pot method relative to control; type: functional; details: 576 h
[31] = tested on: Brassica rapa subsp. oleifera; assay: Pre-emergence herbicidal activity against Brassica campestris assessed as reduction in growth at 300g/ha measured after 24 days green house pot method relative to control; type: functional; details: 576 h

SMILES	inhibition [1] [%]	inhibition [2] [%]	MIC [3] [µg/mL]	inhibition at 500 µg/mL [4] [%]	MIC [5] [µg/mL]	MIC [6] [µg/mL]	MIC [7] [µg/mL]	inhibition [8] [%]	mortality at 600 µg/mL [9] [%]	inhibition at 50 µg/mL [10] [%]	inhibition at 50 µg/mL [12] [%]	MIC [13] [µg/mL]	inhibition [14] [%]	inhibition (INH) [15] [%]	inhibition at 50 µg/mL [16] [%]	inhibition at 50 µg/mL [17] [%]	inhibition at 50 µg/mL [18] [%]	inhibition [19] [%]	inhibition (INH) [20] [%]	MIC [22] [µg/mL]	further results
COc1cc(OC)nc(Sc2ccc(C(=O)O)cc2Br)n1	70.7	0	> 100	0	25 (≈ 67.3 µM)	12.5 (≈ 33.7 µM)	> 100	100	50	50	45.2	25 (≈ 67.3 µM)	94.6	26.4	51.6	39.4	96.4	48.9	0	> 100	EC50 [11]: 11.4 µg/mL (≈ 30.7 µM); inhibition [21]: inactive; inhibition at 50 µg/mL [23]: 42.7%
COc1cc(OC)nc(Sc2ccc(Br)cc2C(=O)O)n1	50.5	0	> 100	0	> 100	> 100	> 100	100	65	63.9	40.5	> 100	97	93.6	37.5	27.3	72.6	61	80.7	> 100	inhibition at 300 g/ha [24]: 72.3%; inhibition at 300 g/ha [25]: 12.8%; inhibition at 300 g/ha [26]: 27%; inhibition at 300 g/ha [27]: 93.8%; inhibition at 300 g/ha [28]: 80.2%; inhibition at 300 g/ha [29]: 0%; inhibition at 300 g/ha [30]: 58.7%; inhibition at 100 µg/mL [21]: 0%; inhibition at 300 g/ha [31]: 89.9%; inhibition at 50 µg/mL [23]: 33.3%
